Data published in ChEMBL document CHEMBL1143976, “Synthesis of fluorine substituted pyrazolopyrimidines as potential leads for the development of PET-imaging agents for the GABAA receptors” (Bioorg Med Chem, 2008).

Tests used:
[1] = Distribution coefficient, log D by C-18 reversed phase method; type: physicochemical; settings: octanol/water; read-out: Log D
Outline: (§1)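 HPLC logD per European guideline; line 4 on Multisorb RP18-7 C-18 column, line 5 on Supelcosil ABZ+Plus alkyl amide column (both 250 × 4 mm). Solvent A 5% acetonitrile/20 mM ammonium acetate held 0–5 min, then solvent B 80% acetonitrile/20 mM ammonium acetate to 40, 50 or 65 min; 1 mL/min; UV detection. SD reported.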

[2] = Distribution coefficient, log D by alkyl amide reversed phase method; type: physicochemical; settings: octanol/water; read-out: Log D; outline: as §1
[3] = Displacement of [3H]flunitrazepam from GABAA receptor in Sprague-Dawley rat cerebellar membrane; set-up: species or system Cerebellum
Outline: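 Cerebella from adult female Sprague–Dawley rats (8–10 weeks) homogenised in ice-cold 50 mM Tris-HCl pH 7.4; 20,000g membrane pellet washed repeatedly. Incubated with N-methyl-[3H]flunitrazepam (~0.3 nM final) at 21 °C for 60 min; nonspecific binding defined with zolpidem. Filtered onto PEI-presoaked GF/B, scintillation counted. IC50 by nonlinear regression from 10–12 concentrations in triplicate; ≥3 independent experiments, mean ± SD.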

Work on `CC(=O)N(C)c1cccc(-c2ccnc3c(C(=O)c4ccc(F)cc4)cnn23)c1` yielded a chromatographic logD [1] of 2.34, a chromatographic logD [2] of 2.38 and an IC50 [3] of 53.3 nM.
Compound `CN(C(=O)c1ccc([N+](=O)[O-])cc1)c1cccc(-c2ccnc3c(C(=O)c4cccs4)cnn23)c1` has a chromatographic logD [1] of 2.51, a chromatographic logD [2] of 2.64 and an IC50 [3] of 15.9 nM.
Compound `CC(=O)N(C)c1cccc(-c2ccnc3c(C(=O)c4cccs4)cnn23)c1` [INDIPLON] has a chromatographic logD [1] of 2.26, a chromatographic logD [2] of 2.23 and an IC50 [3] of 3.29 nM.
`CN(C(=O)c1ccc(F)cc1)c1cccc(-c2ccnc3c(C(=O)c4cccs4)cnn23)c1` gave a chromatographic logD [1] of 2.64, a chromatographic logD [2] of 2.63 and an IC50 [3] of 14.1 nM.
Compound `CC(=O)N(CCCF)c1cccc(-c2ccnc3c(C(=O)c4cccs4)cnn23)c1` has a chromatographic logD [1] of 2.35, a chromatographic logD [2] of 2.38 and an IC50 [3] of 2.78 nM.
For `CC(=O)N(CCF)c1cccc(-c2ccnc3c(C(=O)c4cccs4)cnn23)c1`, the chromatographic logD [1] was 2.62 and the IC50 [3] was 5.71 nM.
With `CCC(=O)N(CCCF)c1cccc(-c2ccnc3c(C(=O)c4cccs4)cnn23)c1` the IC50 [3] was 5.26 nM.
With `CC(=O)N(CCCCF)c1cccc(-c2ccnc3c(C(=O)c4cccs4)cnn23)c1` the chromatographic logD [1] was 2.48 and the IC50 [3] was 5.98 nM.
`CN(CCF)c1cccc(-c2ccnc3c(C(=O)c4cccs4)cnn23)c1` showed a chromatographic logD [1] of 2.66, a chromatographic logD [2] of 2.69 and an IC50 [3] of 17.8 nM.
With `CC(C)C(=O)N(CCCF)c1cccc(-c2ccnc3c(C(=O)c4cccs4)cnn23)c1` the chromatographic logD [1] was 2.55, the chromatographic logD [2] was 2.68 and the IC50 [3] was 37.7 nM.
